ChEMBL document CHEMBL1129426, “5-Lipoxygenase inhibitors: synthesis and structure-activity relationships of a series of 1-aryl-2H,4H-tetrahydro-1,2,4-triazin-3-ones” (J Med Chem, 1996)
pIC50: −log10 of the molar value. Values joined by “and” are separate entries in the source; they are usually repeats but may differ in a detail not shown here. Identical values can stand only once.

Legend:
Cyclooxygenase [1] = target: T1, Cyclooxygenase (Rattus norvegicus, UniProt P35355+Q63921); assay: In vitro cyclooxygenase inhibitory activity against calcium ionophore (A23187) induced thromboxane formation in rat polymorphonuclear leukocytes; type: functional, cell-based
T1 sequence (P35355 whole entry): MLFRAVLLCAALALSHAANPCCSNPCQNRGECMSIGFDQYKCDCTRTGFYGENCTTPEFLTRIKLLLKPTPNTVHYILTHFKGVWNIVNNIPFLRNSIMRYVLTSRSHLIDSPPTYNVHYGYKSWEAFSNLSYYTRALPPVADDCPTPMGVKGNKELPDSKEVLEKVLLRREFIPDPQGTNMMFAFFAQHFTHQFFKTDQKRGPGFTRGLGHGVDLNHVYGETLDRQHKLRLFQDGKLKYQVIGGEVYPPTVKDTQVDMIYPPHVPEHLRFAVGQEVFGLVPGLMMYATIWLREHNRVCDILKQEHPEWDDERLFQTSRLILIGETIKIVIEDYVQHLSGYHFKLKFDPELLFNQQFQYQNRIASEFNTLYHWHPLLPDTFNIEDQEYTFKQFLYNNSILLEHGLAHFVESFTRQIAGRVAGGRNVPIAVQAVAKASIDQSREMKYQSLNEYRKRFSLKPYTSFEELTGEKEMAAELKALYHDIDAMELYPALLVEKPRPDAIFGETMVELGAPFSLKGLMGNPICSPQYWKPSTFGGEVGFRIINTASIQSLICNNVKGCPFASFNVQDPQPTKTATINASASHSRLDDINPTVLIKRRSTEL
T1 sequence (Q63921 whole entry): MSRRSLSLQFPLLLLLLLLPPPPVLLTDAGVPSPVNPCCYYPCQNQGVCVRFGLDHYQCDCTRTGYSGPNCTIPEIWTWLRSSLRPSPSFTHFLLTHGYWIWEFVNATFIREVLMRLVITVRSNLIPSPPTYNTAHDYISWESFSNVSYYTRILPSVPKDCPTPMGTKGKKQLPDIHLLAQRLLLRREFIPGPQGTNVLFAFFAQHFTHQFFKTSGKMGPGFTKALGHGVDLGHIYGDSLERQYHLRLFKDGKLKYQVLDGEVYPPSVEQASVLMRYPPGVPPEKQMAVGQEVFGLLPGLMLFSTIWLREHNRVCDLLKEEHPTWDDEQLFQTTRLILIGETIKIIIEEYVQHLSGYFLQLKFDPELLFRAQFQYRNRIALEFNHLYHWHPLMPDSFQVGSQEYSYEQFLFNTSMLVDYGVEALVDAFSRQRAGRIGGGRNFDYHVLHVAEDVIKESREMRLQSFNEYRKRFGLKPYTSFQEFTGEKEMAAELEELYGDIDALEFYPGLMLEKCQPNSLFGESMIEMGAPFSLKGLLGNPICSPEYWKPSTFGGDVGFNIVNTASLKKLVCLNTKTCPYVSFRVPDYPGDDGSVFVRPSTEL
Outline: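 Rat polymorphonuclear leukocytes, intact cells, stimulated with calcium ionophore A23187. Thromboxane quantified by enzyme immunoassay. Duplicate assays.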

[2] = target: Prostaglandin G/H synthase 1 (Ovis aries) (UniProt P05979); assay: Compound was tested in vitro for inhibition of Prostaglandin G/H synthase sheep seminal vesicle
Chain of Prostaglandin G/H synthase 1 (Ovis aries) (P05979 whole entry, looked up): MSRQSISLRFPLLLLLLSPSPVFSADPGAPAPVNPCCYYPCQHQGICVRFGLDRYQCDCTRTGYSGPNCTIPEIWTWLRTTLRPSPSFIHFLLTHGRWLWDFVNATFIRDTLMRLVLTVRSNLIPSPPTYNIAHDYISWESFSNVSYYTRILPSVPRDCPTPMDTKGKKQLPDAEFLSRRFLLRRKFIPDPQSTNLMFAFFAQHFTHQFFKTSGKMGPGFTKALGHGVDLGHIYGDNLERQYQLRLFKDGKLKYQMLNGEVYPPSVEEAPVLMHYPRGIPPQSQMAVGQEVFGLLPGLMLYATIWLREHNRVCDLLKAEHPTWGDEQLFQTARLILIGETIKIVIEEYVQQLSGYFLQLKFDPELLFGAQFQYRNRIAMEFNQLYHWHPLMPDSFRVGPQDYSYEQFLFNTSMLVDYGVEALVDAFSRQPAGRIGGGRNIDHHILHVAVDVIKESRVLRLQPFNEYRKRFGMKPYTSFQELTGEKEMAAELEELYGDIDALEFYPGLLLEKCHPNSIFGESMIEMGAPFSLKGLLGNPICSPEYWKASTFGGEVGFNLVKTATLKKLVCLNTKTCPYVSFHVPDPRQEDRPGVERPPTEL

Cyclooxygenase [3] = target: T2, Cyclooxygenase (Homo sapiens, UniProt P35354+P23219); assay: In vitro cyclooxygenase inhibitory activity against calcium ionophore (A23187) induced thromboxane formation in human whole blood; type: functional, tissue-based
Outline: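 Human whole blood stimulated with calcium ionophore A23187. Thromboxane measured by enzyme immunoassay. Assays in duplicate.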

[4] = T1/2 in cynomolgus monkey (PO dose); type: ADME, organism-based, Macaca fascicularis; conditions: in vivo
Outline: (§1)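 Cynomolgus monkeys (n=2) dosed orally, 113 or 112 µmol/kg, as suspension in 0.2% HPMC. Plasma from serial blood samples deproteinized with 2 volumes methanol, run on C18 reversed-phase HPLC (55% acetonitrile, 10 mM acetohydroxamic acid, 8 mM triethylamine acetate, pH 6.5), UV 260 nm against external calibration curve. Mean of two animals.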

[5] = target: T3, Polyunsaturated fatty acid 5-lipoxygenase (Homo sapiens, UniProt P09917); assay: In vitro 5-lipoxygenase inhibitory activity against calcium ionophore (A23187) induced LTB4 formation in human whole blood; type: functional, tissue-based
T3 sequence (P09917 whole entry): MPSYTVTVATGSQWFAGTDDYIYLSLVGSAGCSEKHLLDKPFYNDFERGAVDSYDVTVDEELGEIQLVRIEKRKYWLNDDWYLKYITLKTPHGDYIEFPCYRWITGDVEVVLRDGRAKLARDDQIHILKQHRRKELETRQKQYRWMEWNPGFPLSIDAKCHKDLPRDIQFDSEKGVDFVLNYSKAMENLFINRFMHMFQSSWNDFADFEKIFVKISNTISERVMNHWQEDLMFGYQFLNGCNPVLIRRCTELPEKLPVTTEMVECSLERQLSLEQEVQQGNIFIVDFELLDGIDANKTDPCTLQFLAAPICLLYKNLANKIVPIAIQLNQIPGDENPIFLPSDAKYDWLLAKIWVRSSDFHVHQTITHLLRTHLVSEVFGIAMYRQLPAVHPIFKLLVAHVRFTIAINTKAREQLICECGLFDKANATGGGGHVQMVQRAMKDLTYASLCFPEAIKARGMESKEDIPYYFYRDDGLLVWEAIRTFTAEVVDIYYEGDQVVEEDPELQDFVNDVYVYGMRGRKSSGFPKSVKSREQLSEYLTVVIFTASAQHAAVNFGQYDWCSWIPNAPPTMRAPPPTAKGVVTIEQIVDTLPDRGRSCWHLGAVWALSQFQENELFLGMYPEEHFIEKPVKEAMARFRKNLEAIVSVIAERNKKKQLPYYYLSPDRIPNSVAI

[6] = T1/2 in dog (PO dose); type: ADME, organism-based; conditions: in vivo
Outline: (§2)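 Dogs (n=2) given 113 or 112 µmol/kg orally. Blood sampled at various times; plasma deproteinized with methanol and quantified by reversed-phase C18 HPLC with UV detection at 260 nm, external calibration. Values are means of two animals.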

Cmax in dog (PO dose) = conditions: in vivo
[7] = Plasma Tmax in rat (PO dose); type: ADME, organism-based
Outline: (§3)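 Rats dosed by oral gavage at 200 µmol/kg. Tail-vein blood drawn at about 1 h intervals; plasma analysed by HPLC. Mean of data from two animals.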

[8] = Cmax in cynomolgus monkey (PO dose); type: ADME, organism-based, Macaca fascicularis; set-up: route oral; conditions: in vivo; outline: as §1
[9] = target: Cyclooxygenase (Rattus norvegicus) (UniProt P35355+Q63921); assay: In vitro cyclooxygenase inhibitory activity at 100 uM against calcium ionophore (A23187) induced thromboxane formation in rat polymorphonuclear leukocytes; type: functional, cell-based
Outline: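 Rat polymorphonuclear leukocytes stimulated with calcium ionophore A23187; thromboxane determined by enzyme immunoassay. Duplicate assays; percent inhibition reported at highest concentration tested.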

Rattus norvegicus = assay: In vivo inhibition of rat anaphylaxis leukotriene formation from peritoneal fluids, 1 hr after an oral dose of 200 uM/Kg; type: functional
Outline: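 Rats given 200 µmol/kg orally 1 h before antibody-antigen challenge inducing peritoneal leukotriene biosynthesis; LTE4 in peritoneal fluid measured. Mean of eight rats; percent inhibition versus control group mean; significance by one-way ANOVA with Tukey's multiple comparison.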

[10] = Tmax in rat (PO dose); type: ADME, organism-based; conditions: in vivo; outline: as §3
[11] = Tmax in dog (PO dose); type: ADME, organism-based, Canis lupus familiaris; conditions: in vivo; outline: as §2
[12] = Tmax in cynomolgus monkey (PO dose); type: ADME, organism-based, Macaca fascicularis; conditions: in vivo; outline: as §1
[13] = target: Prostaglandin G/H synthase 1 (Ovis aries) (UniProt P05979); assay: Compound at 100 uM was tested in vitro for inhibition of Prostaglandin G/H synthase sheep seminal vesicle
[14] = target: T3, Polyunsaturated fatty acid 5-lipoxygenase; assay: In vitro 5-lipoxygenase inhibitory activity against calcium ionophore (A23187) induced LTB4 formation in human whole blood.
[15] = target: T4, Polyunsaturated fatty acid 5-lipoxygenase (Rattus norvegicus, UniProt P12527); assay: In vitro 5-lipoxygenase inhibitory activity against calcium ionophore (A23187) induced LTB4 formation in rat polymorphonuclear leukocytes; type: functional, cell-based
T4 sequence (P12527 whole entry): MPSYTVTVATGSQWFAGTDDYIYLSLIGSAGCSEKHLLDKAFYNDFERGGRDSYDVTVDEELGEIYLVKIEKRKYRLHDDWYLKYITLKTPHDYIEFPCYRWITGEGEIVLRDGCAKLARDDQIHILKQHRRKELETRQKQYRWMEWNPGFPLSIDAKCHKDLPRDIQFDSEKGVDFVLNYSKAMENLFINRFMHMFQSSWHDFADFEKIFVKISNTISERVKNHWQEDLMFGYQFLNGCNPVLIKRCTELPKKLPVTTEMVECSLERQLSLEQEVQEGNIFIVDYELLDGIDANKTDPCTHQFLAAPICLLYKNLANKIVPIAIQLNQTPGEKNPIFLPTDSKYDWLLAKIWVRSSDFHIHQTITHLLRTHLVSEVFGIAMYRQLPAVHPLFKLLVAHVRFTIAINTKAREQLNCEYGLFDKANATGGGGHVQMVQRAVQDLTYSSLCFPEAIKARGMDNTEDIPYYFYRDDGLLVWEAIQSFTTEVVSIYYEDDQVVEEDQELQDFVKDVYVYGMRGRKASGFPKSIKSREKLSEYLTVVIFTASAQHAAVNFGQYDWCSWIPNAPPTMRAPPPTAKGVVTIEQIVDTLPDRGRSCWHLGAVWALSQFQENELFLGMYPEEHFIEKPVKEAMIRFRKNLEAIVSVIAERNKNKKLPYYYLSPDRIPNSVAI

Cyclooxygenase [16] = target: T2, Cyclooxygenase; assay: In vitro cyclooxygenase inhibitory activity at 100 uM against calcium ionophore (A23187) induced thromboxane formation in human whole blood; type: functional, tissue-based
Outline: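 Human whole blood challenged with calcium ionophore A23187; thromboxane measured by enzyme immunoassay as COX readout. Duplicate assays; percent inhibition at highest tested concentration.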

[17] = Cmax in rat (PO dose); type: ADME, organism-based; set-up: route oral; conditions: in vivo; outline: as §3

| Structure (SMILES) | pIC50 (Cyclooxygenase [1]) | pIC50 [2] | pIC50 (Cyclooxygenase [3]) | half-life [4] [h] | pIC50 [5] | half-life [6] [h] | Cmax (Cmax in dog (PO dose)) [µM] | Tmax [7] [h] | Cmax [8] [µM] | inhibition [9] [%] | ED50 (Rattus norvegicus) [mg/kg] | Tmax [10] [h] | Tmax [11] [h] | Tmax [12] [h] | inhibition [13] [%] | pIC50 [14] | pIC50 [15] | inhibition (Cyclooxygenase [16]) [%] | Cmax [17] [µM] |
| --- | --- | --- | --- | --- | --- | --- | --- | --- | --- | --- | --- | --- | --- | --- | --- | --- | --- | --- | --- |
| O=C1CCN(c2ccccc2)N1 [PHENIDONE] | 4.89 | 4.03 | 4.92 | – | – | – | – | – | – | – | – | – | – | – | – | – | – | – | – |
| O=C1NCCN(c2ccccc2)N1 | – | – | – | 1 | 5.24 | 0.8 | 132 | 1 | 74 | 28 | 7 | 1 | 0.3 | 2 | 4 | 5.24 and 5.04 | 5.34 | 0 | 130 |
